Assay results published in publication PMC10928850 (RSC Advances, 2024).
Values after ≈ are worked out from the molar mass of the structure shown.

How the values were obtained:
[1] = tested on: proteinase (trypsin); test: Anti-arthritic: proteinase inhibitory activity; format: biochemical; conditions: at the same concentration; mean ± SE, three replicates
[2] = tested on: β-glucosidase; test: β-Glucosidase enzyme inhibition; format: biochemical; conditions: mean ± SE, three replicates; for β-Glucosidase Inhibition (%): at the same concentration
[3] = ABTS radical scavenging assay; conditions: at equal concentrations; mean ± SE, three replicates
[4] = DPPH radical scavenging activity; conditions: mean ± SE, three replicates
[5] = Iron reducing power; conditions: mean ± SE, three replicates
How it was run: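 Reducing power was measured by the Oyaizu method and expressed in μg mL−1, with ascorbic acid as the standard.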

[6] = Total antioxidant capacity; conditions: mean ± SE, three replicates
[7] = tested on: normal lung (WI-38) cell line; test: MTT cytotoxicity, normal lung WI-38; format: cell-based; conditions: Homo sapiens, WI-38, 48 h, read-out: IC50 Normal lung (WI-38)
[8] = tested on: human lung (A549) cancer cell line; test: MTT cytotoxicity, lung cancer A549; format: cell-based; conditions: A549, 48 h, read-out: IC50 Lung cancer (A549)
How it was run: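 Human lung A549 cells, run alongside Caco-2 colon cancer and normal WI-38 lung cells, were exposed to test compound. Viability was read by MTT, with optical density at 590. IC50 and percentage growth inhibition were computed with IC50 calculation software.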

[9] = tested on: human colon (Caco-2) cancer cell line; test: MTT cytotoxicity, colon cancer Caco-2; format: cell-based; conditions: for IC50: Homo sapiens, Caco-2, 48 h, read-out: IC50 Colon cancer (Caco-2); for Therapeutic index (TI) Colon cancer (Caco-2): IC50 on the normal cells (WI-38)/IC50 on the cancer cells (Caco-2)
[10] = biological target: acetylcholinesterase (AChE) (Homo sapiens, UniProt P22303); test: Acetylcholinesterase inhibition, Ellman's method; format: biochemical; conditions: for AChE Inhibition (%): at the same concentration, mean ± SE, three replicates
[11] = tested on: bovine serum albumin (BSA); test: Anti-arthritic: inhibition of protein denaturation; conditions: inhibitory effect, at the same concentration; mean ± SE, three replicates
[12] = tested on: α-glucosidase enzyme; test: Electrophoretic α-glucosidase pattern; format: biochemical; conditions: enzyme treated at concentration equivalent to IC50
[13] = biological target: T1, α-amylase (Sus scrofa, UniProt P00690); test: α-Amylase enzyme inhibition; format: biochemical; conditions: at the same concentration; mean ± SE, three replicates
T1 sequence (P00690 16-511): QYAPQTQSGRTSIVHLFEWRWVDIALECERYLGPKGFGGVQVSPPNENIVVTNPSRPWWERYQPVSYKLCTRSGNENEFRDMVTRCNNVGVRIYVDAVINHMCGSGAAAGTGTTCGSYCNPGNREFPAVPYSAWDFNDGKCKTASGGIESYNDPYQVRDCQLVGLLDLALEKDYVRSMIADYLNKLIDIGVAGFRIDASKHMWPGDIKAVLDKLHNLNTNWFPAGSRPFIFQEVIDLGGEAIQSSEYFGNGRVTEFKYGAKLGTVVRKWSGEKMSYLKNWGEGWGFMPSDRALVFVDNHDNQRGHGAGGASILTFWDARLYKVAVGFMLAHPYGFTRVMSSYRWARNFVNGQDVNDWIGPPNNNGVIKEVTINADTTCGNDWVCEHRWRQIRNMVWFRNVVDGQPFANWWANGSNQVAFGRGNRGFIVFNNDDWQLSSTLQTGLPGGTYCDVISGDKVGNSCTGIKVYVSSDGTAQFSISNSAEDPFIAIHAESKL

[14] = biological target: α-glucosidase (Saccharomyces cerevisiae, UniProt P53341); test: α-Glucosidase enzyme inhibition; format: biochemical; conditions: at the same concentration; mean ± SE, three replicates
α-glucosidase, sequence (P53341 whole entry): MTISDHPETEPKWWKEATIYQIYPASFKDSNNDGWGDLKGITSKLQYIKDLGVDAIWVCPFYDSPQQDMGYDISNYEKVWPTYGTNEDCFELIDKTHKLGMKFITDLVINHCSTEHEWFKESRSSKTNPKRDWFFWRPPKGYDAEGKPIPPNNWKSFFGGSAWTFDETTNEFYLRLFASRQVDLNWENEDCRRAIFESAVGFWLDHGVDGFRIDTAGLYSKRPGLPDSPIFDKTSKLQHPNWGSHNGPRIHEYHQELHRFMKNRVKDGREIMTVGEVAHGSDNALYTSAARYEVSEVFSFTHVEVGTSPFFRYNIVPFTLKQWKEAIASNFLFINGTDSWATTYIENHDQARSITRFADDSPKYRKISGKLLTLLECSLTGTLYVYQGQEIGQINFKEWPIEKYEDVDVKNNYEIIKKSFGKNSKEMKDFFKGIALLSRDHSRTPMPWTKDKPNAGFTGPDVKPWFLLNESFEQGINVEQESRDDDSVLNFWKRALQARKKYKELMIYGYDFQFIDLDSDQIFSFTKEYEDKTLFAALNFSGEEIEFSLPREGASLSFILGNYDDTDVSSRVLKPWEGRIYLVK

acetylcholinesterase (AChE), sequence (P22303 32-614, species assumed): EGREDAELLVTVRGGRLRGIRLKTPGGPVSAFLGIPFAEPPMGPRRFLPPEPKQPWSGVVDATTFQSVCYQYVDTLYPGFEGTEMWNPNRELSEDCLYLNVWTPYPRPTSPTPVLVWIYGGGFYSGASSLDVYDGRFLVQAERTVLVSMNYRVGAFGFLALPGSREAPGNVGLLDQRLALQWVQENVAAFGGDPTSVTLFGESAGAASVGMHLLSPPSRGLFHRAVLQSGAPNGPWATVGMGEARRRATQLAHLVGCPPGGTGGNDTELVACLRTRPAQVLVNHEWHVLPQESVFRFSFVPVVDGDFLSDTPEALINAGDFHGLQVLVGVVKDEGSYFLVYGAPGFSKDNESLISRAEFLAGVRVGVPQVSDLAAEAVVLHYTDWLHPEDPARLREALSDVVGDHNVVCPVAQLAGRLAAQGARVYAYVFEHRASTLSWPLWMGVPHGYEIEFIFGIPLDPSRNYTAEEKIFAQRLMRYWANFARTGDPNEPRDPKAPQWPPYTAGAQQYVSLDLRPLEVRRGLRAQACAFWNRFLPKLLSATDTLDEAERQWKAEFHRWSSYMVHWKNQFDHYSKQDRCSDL

SMILES | Anti-arthritic activity: Inhibition of proteinase (%) [1] | β-Glucosidase Inhibition (%) [2] | β-Glucosidase IC50 [2] | Scavenging activity ABTS (%) [3] | Scavenging activity DPPH IC50 [4] | Antioxidant activity IRP [5] | Antioxidant activity TAC [6] | IC50 [7] | IC50 [8] | IC50 [9] | Therapeutic index (TI) Colon cancer (Caco-2) [9] | IC50 [10] | AChE Inhibition (%) [10] | Anti-arthritic activity: Proteinase denaturation (%) [11] | α-glucosidase band (45 KDa) Qty (Band Quantity) [12] | α-Amylase Inhibition (%) [13] | α-Glucosidase Inhibition (%) [14]
O=C(O)Cc1ccccc1Nc1c(Cl)cccc1Cl [Diclofenac sodium, reference compound] | 41.88 ± 0.09% |  |  |  |  |  |  |  |  |  |  |  |  |  |  |  | 
COc1ccc(Nc2nn3c(-c4ccccc4)ccnc3c2C(=O)Nc2ccc(Cl)cc2)cc1 [12b] | 16.25 ± 0.04% | 9.66 ± 0.02% | 5180 ± 10 µg/mL | 28.23 ± 0.06% | 18.33 ± 0.04 µg/mL | 17.97 ± 0.04 µg/mL | 31.27 ± 0.07 mg gallic acid per g | 305 µg/mL (≈ 649 µM) | 40.5 µg/mL (≈ 86.3 µM) | 29.8 µg/mL (≈ 63.3 µM) | 10.24 | 6.7 mM | 16.00 ± 0.04% | 17.55 ± 0.04% |  |  | 
C[C@H]1O[C@H](O[C@H]2[C@H](O)[C@@H](O)[C@@H](O[C@H]3[C@H](O)[C@@H](O)C(O)O[C@@H]3CO)O[C@@H]2CO)[C@H](O)[C@@H](O)[C@@H]1N[C@H]1C=C(CO)[C@@H](O)[C@H](O)[C@H]1O (stereo partly shown) [Acarbose] |  | 47.70 ± 0.01% | 1070 ± 10 µg/mL |  |  |  |  |  |  |  |  |  |  |  | completely decreasing the protein band | 65.95 ± 0.01% | 55.45 ± 0.01%
O=C1O[C@H]([C@@H](O)CO)C(O)=C1O [Ascorbic acid, reference compound] |  |  |  | 39.09 ± 0.09% | 4.05 ± 0.01 µg/mL |  |  |  |  |  |  |  |  |  |  |  | 
COc1cccc2c1C(=O)c1c(O)c3c(c(O)c1C2=O)C[C@@](O)(C(=O)CO)C[C@@H]3O[C@H]1C[C@H](N)[C@H](O)[C@H](C)O1 [Doxorubicin, reference compound] |  |  |  |  |  |  |  | 76 µg/mL (≈ 140 µM) | 31.3 µg/mL (≈ 57.6 µM) | 28.4 µg/mL (≈ 52.3 µM) | 2.67 |  |  |  |  |  | 
COc1ccc(Nc2nn3c(-c4ccccc4)ccnc3c2C(=O)Nc2ccccc2)cc1 [12a] | 14.91 ± 0.03% | 7.67 ± 0.01% | 6470 ± 10 µg/mL | 25.28 ± 0.06% | 19.63 ± 0.04 µg/mL | 17.29 ± 0.04 µg/mL | 30.58 ± 0.07 mg gallic acid per g | 134 µg/mL (≈ 308 µM) | 47.8 µg/mL (≈ 110 µM) | 38.1 µg/mL (≈ 87.6 µM) | 3.5 | 7.67 mM | 14.92 ± 0.02% | 16.24 ± 0.04% |  |  | 
